IMP-1 inh-1 = inhibitors of Pseudomonas aeruginosa IMP-1 metallo-beta-lactamase. inhibition, % at 5.6 µM. hit rate 0.45% among 290,000. purified IMP-1, nitrocefin hydrolysis, epi-absorbance fluorescence;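 active means inhibition above the mean plus 3 SD of all compounds in the same screening run, cut at about 4.5% in these data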;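 further: 0% = IMP-1 with DMSO and 100% = DMSO wells lacking enzyme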
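System – purified recombinant IMP-1 beta-lactamase · Input – IMP-1 dispensed at 0.2 nM · Timing – 15 min preincubation plus 25 min reaction at 25 °C · Signal – Epi-absorbance fluorescence, 480 nm excitation, 530 nm emission · Measure – percent IMP-1 inhibition derived from blank-referenced optical density · Controls – Enzyme-plus-DMSO low control, enzyme-free DMSO high control · Replication – singlicate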
Mot1-301 SUMO = blocks SUMOylation pathway, rescuing yeast Mot1-301 growth; growth rescue, % at 18.8 µM; S. cerevisiae Mot1-301 growth rescue, ATP luminescence, 38.5C; percent above DMSO median, 100 means doubled; hit rate 1% among 320,000;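 active means every valid replicate shows activation above 250% relative to neutral control wells; inactive means the rest, any valid replicate at or below 250%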;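 further: OY570 slx delta 5 strain wells were the positive control but not used for scaling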
VIM-2 inh = blocks Pseudomonas aeruginosa VIM-2 metallo-beta-lactamase; purified VIM-2, nitrocefin hydrolysis, epi-absorbance fluorescence; inhibition, % at 5.6 µM; hit rate 0.89% among 290,000; AID 1527;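 active means inhibition above the mean of all tested compounds plus 3 SD, cutoff set per screening run, cut at about 7.5% in these data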;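 further: red hydrolysis product quenches plate fluorescence so inhibitors raise well fluorescence; 0% = enzyme with DMSO and 100% = DMSO without enzyme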
FID counter = displaces DNA intercalator in HCV helicase counter-screen; DNA fluorescent intercalator displacement, fluorescence; inhibition, % at 7.9 µM; hit rate 0.17% among 290,000; AID 1845; in the data active means inhibition above about 37%;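 further: 0% = vehicle and 100% = reference compound; higher means more ethidium bromide displaced from hairpin DNA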
SUMO HTRF inh = inhibitors of human SUMOylation (UBC9). P63279. HTRF SUMOylation assay, SAE1/SAE2 + UBC9, in vitro. inhibition, % at 35 µM. hit rate 0.36% among 290,000; in the data active means inhibition above about 50%, passing the limit was not always enough
Target sequence (P63279 whole entry, looked up): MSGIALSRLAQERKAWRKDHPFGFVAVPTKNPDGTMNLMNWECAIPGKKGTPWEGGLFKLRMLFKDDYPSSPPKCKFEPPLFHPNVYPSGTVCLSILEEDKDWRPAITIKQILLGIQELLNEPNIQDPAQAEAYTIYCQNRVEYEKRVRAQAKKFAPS
NALP1 yeast inh = blocks the NALP1 inflammasome reconstituted in yeast. S. cerevisiae NALP1/ASC/caspase-1 growth, X-gal OD620, 72 h. inhibition, % at 10 µM. hit rate 0.61% among 280,000. AID 2071; in the data active means inhibition mostly above about 24%, no sharp cut-off; inactive means mostly below about 32%
IMP-1 inh-2 = selectivity counter-screen for VIM-2 inhibitors: IMP-1 metallo-beta-lactamase inhibitors | shares compounds with VIM-2 inh | purified IMP-1, nitrocefin hydrolysis, epi-absorbance fluorescence | inhibition, % at 5.6 µM | 1,300 tested, under 10 active | AID 1856; call rule not given here;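 further: 0% = enzyme with vehicle and 100% = vehicle without enzyme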
VIM-2 FRET ctr = counter-screen for VIM-2 inhibitors: epi-absorbance artifacts via FRET; AID 1857; inhibition, % at 5.6 µM; hit rate 23% among 1,300; shares compounds with VIM-2 inh; purified VIM-2, CCF2 FRET substrate hydrolysis;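 active means inhibition above the mean of all tested compounds plus 3 SD, cut at about 19% in these data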;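 further: 0% = VIM-2 plus DMSO and 100% = no enzyme wells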
TEM-1 counter = blocks E. coli TEM-1 beta-lactamase in VIM-2 selectivity screen | AID 1866 | hit rate 3% among 1,300 | Purified TEM-1, nitrocefin hydrolysis, epi-absorbance fluorescence | shares compounds with VIM-2 inh | inhibition, % at 5.6 µM;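 active means inhibition above that campaign's mean inhibition plus 3 SD, cut at about 0.46% in these data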;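 further: 0% = TEM-1 with DMSO and 100% = TEM-1 with 100 µM potassium clavulanate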
Target sequence (P62593 whole entry, looked up): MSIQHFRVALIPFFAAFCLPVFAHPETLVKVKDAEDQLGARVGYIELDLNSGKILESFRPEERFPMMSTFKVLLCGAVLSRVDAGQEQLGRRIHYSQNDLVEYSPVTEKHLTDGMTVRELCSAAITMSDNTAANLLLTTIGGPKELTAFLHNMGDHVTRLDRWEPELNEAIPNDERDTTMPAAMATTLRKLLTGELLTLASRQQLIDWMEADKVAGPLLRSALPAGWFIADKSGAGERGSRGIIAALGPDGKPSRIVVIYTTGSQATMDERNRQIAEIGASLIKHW
VIM-2 inh conf = confirmation of P. aeruginosa VIM-2 metallo-beta-lactamase inhibitors; shares compounds with VIM-2 inh; purified VIM-2, nitrocefin hydrolysis, epi-absorbance; inhibition, % at 5.6 µM; hit rate 96% among 1,300;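 active means inhibition of the VIM-2 beta-lactamase enzyme above about 11% from the earlier first-round screen, limit read from the data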;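 further: 0% = VIM-2 with DMSO and 100% = buffer wells without enzyme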
Active calls of the source: *; x = no result given. An excerpt weighted towards active compounds, which were near 2.9% of everything screened.

SMILES	IMP-1 inh-1	Mot1-301 SUMO	VIM-2 inh	FID counter	SUMO HTRF inh	NALP1 yeast inh	IMP-1 inh-2	VIM-2 FRET ctr	TEM-1 counter	VIM-2 inh conf
Cn1c(=O)cc(Nc2ccccc2)c2c(=O)n(-c3ccccc3)c(=O)n(-c3ccccc3)c21	-1	-23	-3	-36	-2	17	x	x	x	x
CCCCN=C(Nc1ccc(Cl)cc1)c1cccnc1	-3	-3	-7	-1	4	33	x	x	x	x
Cc1c(O[C@@H]2O[C@H](CO)[C@@H](O)[C@H](O)[C@H]2O)ccc2c1oc(=O)c1ccccc12	-4	-13	25*	-8	30	0	-3	0	-8	35*
Cc1c(C)c2ccc(OCC(=O)NCCCn3ccnc3)cc2oc1=O	0	-1	21*	14	6	7	-4	-1	-6	32*
COc1ccc2nc(NC(=O)c3cccc(S(=O)(=O)N4CCOCC4)c3)sc2c1	-2	102	-3	-8	-14	-8	x	x	x	x
COc1cccc(/C=C2\SC(=S)N(C(C(=O)O)c3ccccc3)C2=O)c1OC (centres undefined)	1	23	32*	-13	20	-10	-2	26*	-6	18*
CCOC(=O)C(NC(=O)c1ccccc1)=C1CCCCC1	-3	47	-3	2	18	-9	x	x	x	x
COc1ccc(C2=Nn3c(nnc3-c3ccccn3)SC2)cc1OC	-3	-4	52*	-5	18	14	-3	-2	-7	67*
CC(C)Cn1c(-c2ccco2)n[nH]c1=S	-4	2	17*	-7	16	-6	-3	49*	-8	31*
COc1ccc(NC(=O)COC(=O)c2ccc(Cl)c(S(N)(=O)=O)c2)c([N+](=O)[O-])c1	-1	-25	1	-6	-2	16	x	x	x	x
CCOC(=O)c1sc2nc(C)nc(SCC(=O)N(C)C3CCS(=O)(=O)C3)c2c1C (centres undefined)	-2	4	-1	0	13	8	x	x	x	x
CC(C)c1ccc(NC2CCCN(C(=O)CCCn3cncn3)C2)cc1 (centres undefined)	-2	-5	-1	-27	5	-2	x	x	x	x
COC(=O)Cc1c(C)c2ccc(OCC(C)=O)c(C)c2oc1=O	0	-1	5	-8	9	12	x	x	x	x
CCOc1ccc(NC(=O)c2ccc3c(c2)CCN3S(C)(=O)=O)cc1	-6	-7	-2	-13	7	14	x	x	x	x
Cc1c(OCC(=O)NCCCN2CCOCC2)ccc2c(-c3ccccc3)cc(=O)oc12	-2	8	1	14	3	19	x	x	x	x
Cc1cccc(C2=N/C(=C\c3cccs3)C(=O)O2)c1	-2	13	-3	-9	25	-2	x	x	x	x
O=C(COc1cc2oc(=O)c3c(c2cc1Cl)CCC3)NCc1ccncc1	-3	13	28*	-34	4	16	-3	-4	-3	35*
CC(C)Cn1c(-c2ccco2)nc2c(c(=O)c3ccccc3n2C)c1=O	-2	34	13*	-18	5	25	-3	-3	-5	32*
CN1C(N)=NC(=O)/C1=C/c1ccc(OC(F)(F)F)cc1	-2	5	-2	-1	10	0	x	x	x	x
S=c1[nH]nc(-c2ccccc2)n1Cc1ccccc1	2	-20	13*	-14	7	4	-3	34*	-8	22*
CC(=O)c1cnn(-c2ccc(Cl)c(Cl)c2Cl)c1C	-1	214	-1	-10	-1	0	x	x	x	x
C#CCN1C(=O)S/C(=C/C=C/c2ccc(N(C)C)cc2)C1=O	1	-16	1	-6	17	31	x	x	x	x
CN1CCN(C(=O)c2ccc(-c3nn(C)c(=O)c4ccccc34)cc2)CC1	-4	-7	70*	-4	x	x	-1	-8	1.5*	79*
Cc1cccc(C)c1NC(=O)CN(C1CCCCC1)S(C)(=O)=O	0	-6	0	-7	1	8	x	x	x	x
CCN1CCN(c2ccc(NC(=O)c3cc(OC)c(OC)c(OC)c3)cc2)CC1	-4	5	24*	4	-10	11	-4	-2	-5	38*
SMILES	IMP-1 inh-1	Mot1-301 SUMO	VIM-2 inh	FID counter	SUMO HTRF inh	NALP1 yeast inh	IMP-1 inh-2	VIM-2 FRET ctr	TEM-1 counter	VIM-2 inh conf
CCC(C)NC(=O)c1cc2c(=O)n3cccc(C)c3nc2s1 (centres undefined)	-3	55	20*	-12	3	14	-3	-6	-3	27*
COc1ccc(-c2cc(C(F)(F)F)nc(N3CCN(C)CC3)n2)cc1OC	0	-6	18*	26	17	2	-2	1	-6	30*
O=C(NCCCc1ccc(F)cc1)C1CCC(=O)N(CC2CCCCC2)C1 (centres undefined)	-3	21	-1	-38	2	11	x	x	x	x
CSc1nc(C)c2c(n1)N(c1ccc(O)cc1)CC2	-3	-14	16*	-7	14	17	-2	8	-6	27*
CCOC(=O)c1sc2ncnc(N3CCN(C)CC3)c2c1C	-2	10	2	10	10	13	x	x	x	x
COc1ccc(OC)c(Nc2c3c(nc4ccccc24)CCC3)c1	-1	8	13*	12	6	39	-3	-5	-5	20*
S=c1[nH]nc(C2CC2)n1Cc1ccccc1	-4	-7	47*	-6	12	-19	-3	75*	-7	61*
CCN(CC)C(=O)c1cc2c(=O)n3cccc(C)c3nc2n1C	-2	-9	3	-20	27	13	x	x	x	x
Cc1ccccc1NC(=S)N1CCCC(c2nc3ccccc3[nH]2)C1 (centres undefined)	-2	-3	-2	-7	5	-10	x	x	x	x
CN(CC(=O)O/N=C(\N)c1ccccn1)S(=O)(=O)c1ccc(Br)cc1	-3	164	-2	4	-6	x	x	x	x	x
COc1ccc2nc(SCC(=O)N3CCN(c4ccc(F)cc4)CC3)c(C#N)cc2c1	-2	-8	15*	-8	-24	-1	-4	13	-6	42*
O=C(COc1ccc2c3c(c(=O)oc2c1)CCC3)NCCCN1CCOCC1	0	10	24*	8	1	33	-3	3	-6	31*
O=C1CS/C(=N\N=C\c2ccco2)N1c1ccccc1	-3	-6	-3	-15	32	8	x	x	x	x
